Measured values of several laboratories.
Protocols differ between the studies behind these lines.
ABL1 M351T phosphorylated: Tyrosine-protein kinase ABL1, phosphorylated (ABL1, Homo sapiens, UniProt P00519, M351T)
ABL1 T315I non-phosphorylated: Tyrosine-protein kinase ABL1, non-phosphorylated (ABL1, Homo sapiens, UniProt P00519, T315I)
ABL1 phosphorylated: Tyrosine-protein kinase ABL1, phosphorylated (ABL1, Homo sapiens, UniProt P00519)
ABL1 H396P non-phosphorylated: Tyrosine-protein kinase ABL1, non-phosphorylated (ABL1, Homo sapiens, UniProt P00519, H396P)
ABL1 Q252H phosphorylated: Tyrosine-protein kinase ABL1, phosphorylated (ABL1, Homo sapiens, UniProt P00519, Q252H)
ABL1 non-phosphorylated: Tyrosine-protein kinase ABL1, non-phosphorylated (ABL1, Homo sapiens, UniProt P00519)
ABL1 H396P: Tyrosine-protein kinase ABL1 (ABL1, Homo sapiens, UniProt P00519, H396P)

SMILES | target | test | conditions | remaining binding [%]
O=C(N[C@H]1CCCCC/C=C\C2C[C@@]2(C(=O)O)NC(=O)[C@@H]2C[C@@H](Oc3ccncc3)CN2C1=O)OC1CCCC1 (stereo partly drawn) | ABL1 M351T phosphorylated | binding, competition with immobilised ligand | 1 µM | 89
COc1ncc2cc3ccccc3nc2c1C#N | ABL1 T315I non-phosphorylated | cell-free assay, competition with immobilised ligand | 5 µM | 100
O=C(Nc1cnc(Oc2ccc(F)cc2)nc1)N1CCc2ncccc2[C@@H]1c1ccc(F)cc1 | ABL1 phosphorylated | cell-free assay, competition with immobilised ligand | 1 µM | 94
O=C(NCC1CCOCC1)c1n[nH]cc1NC(=O)c1c(F)cccc1F | ABL1 phosphorylated | binding, competition with immobilised ligand | 1 µM | 85
O=C(c1ccc(Nc2ncc(Cl)c(-c3ccc(Cl)s3)n2)cc1)N1CCC(N2CCCC2)CC1 | Tyrosine-protein kinase ABL1, phosphorylated (ABL1, Homo sapiens, UniProt P00519, F317I) | binding, competition with immobilised ligand | 1 µM | 87
O=S(=O)(NC1CCC(c2cc(F)ccc2F)(S(=O)(=O)c2ccc(Cl)cc2)CC1)C(F)(F)F (stereo not drawn) | ABL1 H396P non-phosphorylated | cell-free assay, competition with immobilised ligand | 1 µM | 100
Nc1ncc2c(n1)-c1c([nH]c3ccc(C#CC4CC4)cc13)CCCC2 | Tyrosine-protein kinase ABL1, non-phosphorylated (ABL1, Homo sapiens, UniProt P00519, F317I) | binding, competition with immobilised ligand | 1 µM | 84
O=C(c1ccc(Nc2nccc(-c3cc4ccccc4s3)n2)cc1)N1CCC(N2CCCC2)CC1 | ABL1 T315I non-phosphorylated | binding, competition with immobilised ligand | 1 µM | 2
C[C@@H]1CCN(c2nccc(-c3cnn4ncccc34)n2)C1 | Tyrosine-protein kinase ABL1 (ABL1, Homo sapiens, UniProt P00519, Q252H) | binding | 1 µM | 81
c1cncc(-c2cccc(Nc3nccc(NC4CCCCC4)n3)c2)c1 | Tyrosine-protein kinase ABL1, phosphorylated (ABL1, Homo sapiens, UniProt P00519, E255K) | binding, competition with immobilised ligand | 10 µM | 14
COc1cnc(Nc2cccc(S(N)(=O)=O)c2)nc1N1CCN(c2ccccc2)CC1 | Tyrosine-protein kinase ABL1, phosphorylated (ABL1, Homo sapiens, UniProt P00519, Y253F) | binding, competition with immobilised ligand | 1 µM | 73
CC1=C(C#N)[C@@H](c2ccc3[nH]nc(C)c3c2)C(C#N)=C(c2ccc(Cl)cc2)N1 | ABL1 Q252H phosphorylated | cell-free assay, competition with immobilised ligand | 1 µM | 100
COc1cnc(Nc2cccc(S(N)(=O)=O)c2)nc1N1CCN(c2ccccc2)C(=O)C1 | ABL1 H396P non-phosphorylated | binding, competition with immobilised ligand | 1 µM | 58
Cc1nc(N2CC[C@@H](O)C2)ncc1-c1cc(C(F)(F)F)cc2[nH]ncc12 | ABL1 phosphorylated | binding, competition with immobilised ligand | 1 µM | 61
C=CC(=O)N1CCC(C(=O)NCC(=O)N2CCN(c3nc(-c4cnc(N)nc4C(F)F)nc(N4CCOCC4)n3)CC2)CC1 | ABL1 H396P non-phosphorylated | binding, competition with immobilised ligand | 1 µM | 94
CO[C@H]1CC[C@H](CNc2ccc(S(=O)(=O)NC(=O)c3ccc(N4CCN(CC5=C(c6ccc(Cl)cc6)CC(C)(C)CC5)CC4)cc3Oc3cnc4[nH]ccc4c3)cc2[N+](=O)[O-])CC1 | ABL1 non-phosphorylated | cell-free assay, competition with immobilised ligand | 1 µM | 71
CN(CCCC(F)(F)F)c1nccc(-c2cnn3ncccc23)n1 | ABL1 non-phosphorylated | binding, competition with immobilised ligand | 1 µM | 76
O=C(NCCCN1CCOCC1)c1ccc(Nc2ncc(Cl)c(-c3ccc(Cl)s3)n2)cc1 | Tyrosine-protein kinase ABL1, phosphorylated (ABL1, Homo sapiens, UniProt P00519, T315I) | binding, competition with immobilised ligand | 1 µM | 2.5
C[C@H](c1ccc(F)cc1)N(Cc1cccc(C(=O)O)c1)C(=O)c1cnc2ccccc2c1 | ABL1 T315I non-phosphorylated | cell-free assay, competition with immobilised ligand | 1 µM | 85
COc1ccnn2ncc(-c3ccnc(N(C)C)n3)c12 | ABL1 H396P | binding | 1 µM | 100
O=C(NCCCN1CCOCC1)c1ccc(Nc2nccc(-c3cc4ccccc4s3)n2)cc1 | ABL1 Q252H phosphorylated | binding, competition with immobilised ligand | 1 µM | 58
CN(c1nccc(-c2cnn3ncccc23)n1)C1CC1 | Tyrosine-protein kinase ABL1 (ABL1, Homo sapiens, UniProt P00519, F317L) | binding | 1 µM | 100
Cc1nccc(COC(=O)N2C[C@@H]3[C@@H](CNC(=O)c4ccc5[nH]nnc5c4)[C@@H]3C2)n1 | ABL1 M351T phosphorylated | cell-free assay, competition with immobilised ligand | 1 µM | 95
O=C(Nc1c[nH]nc1C(=O)NC1CCNCC1)c1cc(F)cc(F)c1 | ABL1 non-phosphorylated | binding, competition with immobilised ligand | 1 µM | 98
CNC(=O)[C@@H]1CC[C@@H](n2c(-c3ccc4cnccc4c3)nc3ccc(C(=O)NCc4cccc(C(N)=O)c4)cc32)C1 | ABL1 M351T phosphorylated | binding, competition with immobilised ligand | 1 µM | 92
N[C@H]1CCN(c2nccc(-c3cnn4ncccc34)n2)C1 | ABL1 H396P | binding | 1 µM | 58
Cc1cnc(Nc2ccc(C(=O)N3CCC(N4CCCC4)CC3)cc2)nc1-c1cc2ccccc2s1 | ABL1 phosphorylated | binding, competition with immobilised ligand | 1 µM | 1.6
C[C@@H](c1ccc(-n2cnc3c(N)ncnc32)cc1)N1CCc2nn(C)c(Cc3ccccc3)c2C1=O | ABL1 H396P non-phosphorylated | binding, competition with immobilised ligand | 0.1 µM | 13
O=C(c1ccc(Nc2ncc(Cl)c(-c3cc4ccccc4s3)n2)cc1)N1CCC(N2CCCC2)CC1 | Tyrosine-protein kinase ABL1, non-phosphorylated (ABL1, Homo sapiens, UniProt P00519, Q252H) | binding, competition with immobilised ligand | 1 µM | 7.5
CCN1CCN(Cc2ccc(C(=O)Nc3ccc(C)c(Oc4ccc5c(c4)CC(=O)N5)c3)cc2C(F)(F)F)CC1 | Tyrosine-protein kinase ABL1, non-phosphorylated (ABL1, Homo sapiens, UniProt P00519, F317L) | binding, competition with immobilised ligand | 1 µM | 2.9
